Source: ChEMBL document CHEMBL5661985, “In silico design of novel probes for the atypical opioid receptor MRGPRX2” (Nat Chem Biol, 2017)
Active and inactive are the calls of the source. The calls are words filed in the database; no cut-off is given here.

Legend:
[1] = target: T1, Mas-related G-protein coupled receptor member X2 (Homo sapiens) (UniProt Q96LB1); test: Agonist activity at MRGPRX2 receptor in human LAD2 cells assessed as increase in intracellular calcium release by FLIPR assay; assay type: functional, cell-based; conditions: filed as agonist
T1 sequence (whole entry): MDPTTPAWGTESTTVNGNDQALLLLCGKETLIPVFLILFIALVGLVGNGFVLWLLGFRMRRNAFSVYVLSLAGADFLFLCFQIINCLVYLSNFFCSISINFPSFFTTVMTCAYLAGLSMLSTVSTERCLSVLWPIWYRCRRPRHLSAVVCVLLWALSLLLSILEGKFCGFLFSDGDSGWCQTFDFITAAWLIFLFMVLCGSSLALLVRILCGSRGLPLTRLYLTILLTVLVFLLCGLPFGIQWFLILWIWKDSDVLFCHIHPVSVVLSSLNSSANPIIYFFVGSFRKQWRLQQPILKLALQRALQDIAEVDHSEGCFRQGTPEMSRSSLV
Summary of the method: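 LAD2 human mast cells seeded 50,000/well in Tyrode's buffer with calcium dye, 1 h before drug; 10 s baseline, drug added, fluorescence followed 120 s; expressed as fold calcium release over baseline; n=3 in triplicate.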

[2] = target: T2, Mas-related G-protein coupled receptor member X2 (Homo sapiens, UniProt Q96LB1); test: Agonist activity at N-terminal Flag-tagged human MRGPRX2 receptor expressed in tetracycline-induced FLP-IN/T-REX 293 cells assessed as increase in intracellular calcium release by FLIPR assay; assay type: functional, cell-based
T2 sequence (Q96LB1 whole entry): T1 sequence (whole entry)

[3] = target: T2, Mas-related G-protein coupled receptor member X2; test: Agonist activity at MRGPRX2 (unknown origin) expressed in HTLA cells assessed as induction of beta-arrestin 2 recruitment incubated for 18 to 24 hrs by PRESTO-Tango assay; assay type: functional, cell-based
[4] = system: HTLA; test: Agonist activity at MRGPRX2 D184E mutant (unknown origin) expressed in HTLA cells assessed as induction of beta-arrestin 2 recruitment incubated for 18 to 24 hrs by PRESTO-Tango assay; assay type: cell-based; conditions: Homo sapiens, time 18-24 hrs
Summary of the method: (§1)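 β-arrestin2 recruitment by PRESTO-Tango: HTLA cells transiently transfected (calcium phosphate) with codon-optimized MRGPRX2-Tango (WT or point mutant) or MRGPRB2-Tango, plated next day 20,000 cells/well on poly-L-lysine; drug in HBSS/20 mM HEPES/0.3% BSA pH 7.4 for 18–24 h; Bright-Glo luminescence (RLU); curves n=3 in triplicate, mutants n=4 in triplicate.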

[5] = target: T1, Mas-related G-protein coupled receptor member X2 (Homo sapiens); test: Agonist activity at MRGPRX2 receptor in human LAD2 cells transfected with MRGPRX2 siRNA assessed as increase in degranulation incubated for 30 mins by beta-hexosaminidase assay; assay type: functional, cell-based
Summary of the method: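 LAD2 cells (1.2 million/well) transfected with 25 nM MRGPRX2 siRNA pool or non-targeting pool, 72 h; 200,000 cells taken for β-hexosaminidase assay with EC80 concentration of agonist, 30 min 37°C; knockdown checked by qRT-PCR on 1 million cells; fold change % degranulation versus DMSO; two-way ANOVA with Sidak test.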

[6] = target: T1, Mas-related G-protein coupled receptor member X2 (Homo sapiens); test: Agonist activity at MRGPRX2 receptor in human LAD2 cells assessed as increase in degranulation incubated for 30 mins in presence of naloxone by beta-hexosaminidase assay; assay type: functional, cell-based
Summary of the method: (§2)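 β-Hexosaminidase release: LAD2 cells in fresh medium 18 h, washed in Tyrode's buffer pH 7.4, 10,000 cells/well; drug (single concentration or 8-point curve) added in triplicate, 30 min 37°C; supernatant and Triton X-100 lysate each reacted with NAG in citrate pH 4.5 for 90 min 37°C, stopped with carbonate pH 10, A405; % release = released/total ×100, minus vehicle.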

[7] = target: T1, Mas-related G-protein coupled receptor member X2 (Homo sapiens); test: Agonist activity at MRGPRX2 receptor in human LAD2 cells assessed as increase in degranulation incubated for 30 mins by beta-hexosaminidase assay; assay type: functional, cell-based; conditions: filed as agonist; summary of the method: as §2
[8] = system: HTLA; test: Agonist activity at MRGPRX2 E164D mutant (unknown origin) expressed in HTLA cells assessed as induction of beta-arrestin 2 recruitment incubated for 18 to 24 hrs by PRESTO-Tango assay; assay type: cell-based; conditions: Homo sapiens, filed as agonist, time 18-24 hrs; summary of the method: as §1
[9] = target: T1, Mas-related G-protein coupled receptor member X2 (Homo sapiens); test: Agonist activity at N-terminal Flag-tagged human MRGPRX2 receptor expressed in HEK-T cells assessed as increase in intracellular calcium release by FLIPR assay; assay type: functional, cell-based; conditions: HEK-T cell
Summary of the method: (§3)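 FLIPR calcium: FLP-IN/T-REX HEK-293-T stable line with N-terminal FLAG codon-optimized receptor, induced 24 h with 1 μg/mL tetracycline in 1% dialyzed FBS (uninduced cells as control); FLIPR calcium dye plus 2.5 mM probenecid 1 h 37°C; 10 s baseline, then drug in HBSS/20 mM HEPES/probenecid pH 7.4, 16-point curve 10 μM to 0.003 nM; fluorescence 120 s; fold over basal, n=3 triplicate.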

[10] = target: T1, Mas-related G-protein coupled receptor member X2 (Homo sapiens); test: Agonist activity at N-terminal Flag-tagged human MRGPRX2 receptor expressed in tetracycline-induced HEK-T cells assessed as increase in intracellular calcium release by FLIPR assay; assay type: functional, cell-based; conditions: HEK-T cell, filed as agonist; summary of the method: as §3
[11] = target: Pituitary adenylate cyclase-activating polypeptide type I receptor (Homo sapiens) (UniProt P41586); test: Agonist activity at ADCYAP1 receptor (unknown origin)
Summary of the method: (§4)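 PRESTO-Tango β-arrestin2 recruitment; HTLA cells (HEK-T stably expressing β-arrestin2-TEV and tTA-dependent luciferase) transfected by calcium phosphate with receptor-Tango construct, replated next day at 20,000 cells/well; compounds in HBSS/20 mM HEPES/0.3% BSA pH 7.4, 18–24 h; Bright-Glo luminescence after 15 min RT, read as RLU; ≥2-fold over basal scored active.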

[12] = target: Glucose-dependent insulinotropic receptor (Homo sapiens) (UniProt Q8TDV5); test: Agonist activity at GPR119 receptor (unknown origin); assay type: functional; summary of the method: as §4
Glucose-dependent insulinotropic receptor (Homo sapiens), sequence (Q8TDV5 whole entry): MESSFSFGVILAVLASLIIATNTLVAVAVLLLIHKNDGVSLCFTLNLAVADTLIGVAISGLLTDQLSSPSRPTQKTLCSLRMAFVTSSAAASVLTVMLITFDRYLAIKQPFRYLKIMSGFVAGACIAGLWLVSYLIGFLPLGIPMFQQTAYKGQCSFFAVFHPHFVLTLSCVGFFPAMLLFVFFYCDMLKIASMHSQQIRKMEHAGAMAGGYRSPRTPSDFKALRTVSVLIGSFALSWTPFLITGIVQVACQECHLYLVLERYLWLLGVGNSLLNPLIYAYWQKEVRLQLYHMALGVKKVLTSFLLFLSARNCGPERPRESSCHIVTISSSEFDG

[13] = target: Beta-3 adrenergic receptor (Homo sapiens) (UniProt P13945); test: Agonist activity at ADRB3 receptor (unknown origin); assay type: functional; summary of the method: as §4
[14] = target: Glucagon-like peptide 1 receptor (Homo sapiens) (UniProt P43220); test: Agonist activity at GLP1R (unknown origin); assay type: functional; summary of the method: as §4
Glucagon-like peptide 1 receptor (Homo sapiens), sequence (P43220 whole entry): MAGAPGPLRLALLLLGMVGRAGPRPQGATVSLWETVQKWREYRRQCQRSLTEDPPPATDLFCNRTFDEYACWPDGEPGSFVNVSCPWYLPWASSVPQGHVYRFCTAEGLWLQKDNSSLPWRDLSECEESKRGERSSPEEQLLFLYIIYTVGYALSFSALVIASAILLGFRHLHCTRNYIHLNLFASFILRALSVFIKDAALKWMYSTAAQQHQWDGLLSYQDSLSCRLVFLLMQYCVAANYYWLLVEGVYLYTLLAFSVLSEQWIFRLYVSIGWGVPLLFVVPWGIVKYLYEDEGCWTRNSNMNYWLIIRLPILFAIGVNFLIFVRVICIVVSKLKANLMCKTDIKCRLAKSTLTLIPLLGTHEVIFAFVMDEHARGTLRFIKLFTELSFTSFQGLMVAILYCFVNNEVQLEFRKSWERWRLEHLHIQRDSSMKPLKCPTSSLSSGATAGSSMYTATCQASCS

[15] = target: Lutropin-choriogonadotropic hormone receptor (Homo sapiens) (UniProt P22888); test: Agonist activity at LHCGR (unknown origin); assay type: functional; summary of the method: as §4
[16] = target: Muscarinic acetylcholine receptor M2 (Homo sapiens) (UniProt P08172); test: Agonist activity at CHRM2 receptor (unknown origin); assay type: functional; summary of the method: as §4
[17] = target: G-protein coupled receptor 15 (Homo sapiens) (UniProt P49685); test: Agonist activity at GPR15 receptor (unknown origin); assay type: functional; summary of the method: as §4
G-protein coupled receptor 15 (Homo sapiens), sequence (P49685 whole entry): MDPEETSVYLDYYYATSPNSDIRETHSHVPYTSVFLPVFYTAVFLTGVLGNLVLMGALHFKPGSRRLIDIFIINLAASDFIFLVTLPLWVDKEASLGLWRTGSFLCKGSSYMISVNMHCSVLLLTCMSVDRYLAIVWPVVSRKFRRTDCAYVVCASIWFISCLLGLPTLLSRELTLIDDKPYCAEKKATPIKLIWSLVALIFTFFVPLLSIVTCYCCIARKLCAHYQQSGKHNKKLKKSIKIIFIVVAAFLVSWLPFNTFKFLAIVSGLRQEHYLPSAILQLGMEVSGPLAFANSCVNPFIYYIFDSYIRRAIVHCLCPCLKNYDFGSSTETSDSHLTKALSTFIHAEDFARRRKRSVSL

[18] = target: D(4) dopamine receptor (Homo sapiens) (UniProt P21917); test: Agonist activity at DRD4 receptor (unknown origin); assay type: functional; summary of the method: as §4
[19] = target: Proteinase-activated receptor 2 (Homo sapiens) (UniProt P55085); test: Agonist activity at F2R-L1 receptor (unknown origin); summary of the method: as §4
Proteinase-activated receptor 2 (Homo sapiens), sequence (P55085 whole entry): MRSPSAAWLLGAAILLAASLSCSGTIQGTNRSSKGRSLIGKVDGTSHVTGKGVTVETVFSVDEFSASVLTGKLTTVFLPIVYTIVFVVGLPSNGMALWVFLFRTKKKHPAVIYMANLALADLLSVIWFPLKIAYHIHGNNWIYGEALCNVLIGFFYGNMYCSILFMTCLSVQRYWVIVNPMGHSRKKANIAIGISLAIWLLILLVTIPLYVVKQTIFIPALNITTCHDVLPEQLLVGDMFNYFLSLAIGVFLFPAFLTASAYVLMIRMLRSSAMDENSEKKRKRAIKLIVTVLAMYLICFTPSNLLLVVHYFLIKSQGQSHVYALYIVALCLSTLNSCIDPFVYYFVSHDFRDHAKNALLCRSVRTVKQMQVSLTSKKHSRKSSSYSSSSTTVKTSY

[20] = target: Cannabinoid receptor 2 (Homo sapiens) (UniProt P34972); test: Agonist activity at CNR2 receptor (unknown origin); assay type: functional; summary of the method: as §4
[21] = target: 5-hydroxytryptamine receptor 2A (Homo sapiens) (UniProt P28223); test: Agonist activity at HTR2 receptor (unknown origin); assay type: functional; summary of the method: as §4
[22] = target: Alpha-1A adrenergic receptor (Homo sapiens) (UniProt P35348); test: Agonist activity at ADRA1A receptor (unknown origin); assay type: functional; summary of the method: as §4
[23] = target: Alpha-1B adrenergic receptor (Homo sapiens) (UniProt P35368); test: Agonist activity at ADRA1B receptor (unknown origin); assay type: functional; summary of the method: as §4
Alpha-1B adrenergic receptor (Homo sapiens), sequence (P35368 whole entry): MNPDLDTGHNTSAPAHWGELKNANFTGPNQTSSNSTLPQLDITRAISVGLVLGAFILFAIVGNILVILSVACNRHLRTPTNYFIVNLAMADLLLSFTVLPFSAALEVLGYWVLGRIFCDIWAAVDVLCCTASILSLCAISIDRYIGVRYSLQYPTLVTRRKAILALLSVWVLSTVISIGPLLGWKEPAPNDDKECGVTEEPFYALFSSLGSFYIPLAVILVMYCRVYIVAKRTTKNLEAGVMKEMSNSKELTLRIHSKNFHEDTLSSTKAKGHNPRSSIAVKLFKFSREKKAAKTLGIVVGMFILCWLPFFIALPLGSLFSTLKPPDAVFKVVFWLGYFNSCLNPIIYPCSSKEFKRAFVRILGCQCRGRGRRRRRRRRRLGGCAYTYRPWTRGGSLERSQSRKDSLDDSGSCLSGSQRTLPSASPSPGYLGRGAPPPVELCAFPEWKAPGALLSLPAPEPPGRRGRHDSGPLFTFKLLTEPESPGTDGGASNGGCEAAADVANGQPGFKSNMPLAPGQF

[24] = target: 5-hydroxytryptamine receptor 1A (Homo sapiens) (UniProt P08908); test: Agonist activity at HTR1A receptor (unknown origin); assay type: functional; summary of the method: as §4
[25] = target: Alpha-2C adrenergic receptor (Homo sapiens) (UniProt P18825); test: Agonist activity at ADRA2C receptor (unknown origin); summary of the method: as §4
Alpha-2C adrenergic receptor (Homo sapiens), sequence (P18825 whole entry): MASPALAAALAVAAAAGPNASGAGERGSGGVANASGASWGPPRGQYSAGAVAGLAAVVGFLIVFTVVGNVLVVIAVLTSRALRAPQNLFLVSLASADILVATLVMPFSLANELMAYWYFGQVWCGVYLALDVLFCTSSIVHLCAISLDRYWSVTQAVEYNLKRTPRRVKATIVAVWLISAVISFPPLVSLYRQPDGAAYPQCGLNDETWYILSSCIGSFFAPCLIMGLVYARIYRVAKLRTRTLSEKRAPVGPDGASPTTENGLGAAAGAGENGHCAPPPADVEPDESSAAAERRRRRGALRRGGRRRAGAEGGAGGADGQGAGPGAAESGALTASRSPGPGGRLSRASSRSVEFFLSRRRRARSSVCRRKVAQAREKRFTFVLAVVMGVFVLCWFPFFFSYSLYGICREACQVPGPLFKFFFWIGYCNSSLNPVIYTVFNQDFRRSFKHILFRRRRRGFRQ

[26] = target: Prosaposin receptor GPR37 (Homo sapiens) (UniProt O15354); test: Agonist activity at GPR37 receptor (unknown origin); assay type: functional; summary of the method: as §4
Prosaposin receptor GPR37 (Homo sapiens), sequence (O15354 whole entry): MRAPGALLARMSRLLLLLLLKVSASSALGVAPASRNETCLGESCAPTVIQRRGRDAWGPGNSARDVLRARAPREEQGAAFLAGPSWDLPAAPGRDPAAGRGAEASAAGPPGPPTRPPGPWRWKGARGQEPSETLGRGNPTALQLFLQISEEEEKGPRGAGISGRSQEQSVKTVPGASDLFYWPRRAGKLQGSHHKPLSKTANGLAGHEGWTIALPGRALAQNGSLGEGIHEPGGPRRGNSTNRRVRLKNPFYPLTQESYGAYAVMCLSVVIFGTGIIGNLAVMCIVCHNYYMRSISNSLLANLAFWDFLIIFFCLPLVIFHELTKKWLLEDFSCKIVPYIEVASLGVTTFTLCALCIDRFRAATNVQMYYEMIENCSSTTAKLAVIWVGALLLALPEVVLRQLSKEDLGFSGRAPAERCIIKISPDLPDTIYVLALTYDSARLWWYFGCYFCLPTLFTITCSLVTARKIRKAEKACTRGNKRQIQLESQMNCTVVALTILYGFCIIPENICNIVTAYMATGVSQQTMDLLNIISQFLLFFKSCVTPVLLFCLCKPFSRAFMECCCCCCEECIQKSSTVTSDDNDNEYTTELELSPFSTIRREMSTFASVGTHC

[27] = target: Gastrin-releasing peptide receptor (Homo sapiens) (UniProt P30550); test: Agonist activity at GRPR (unknown origin); assay type: functional; summary of the method: as §4
Gastrin-releasing peptide receptor (Homo sapiens), sequence (P30550 whole entry, looked up): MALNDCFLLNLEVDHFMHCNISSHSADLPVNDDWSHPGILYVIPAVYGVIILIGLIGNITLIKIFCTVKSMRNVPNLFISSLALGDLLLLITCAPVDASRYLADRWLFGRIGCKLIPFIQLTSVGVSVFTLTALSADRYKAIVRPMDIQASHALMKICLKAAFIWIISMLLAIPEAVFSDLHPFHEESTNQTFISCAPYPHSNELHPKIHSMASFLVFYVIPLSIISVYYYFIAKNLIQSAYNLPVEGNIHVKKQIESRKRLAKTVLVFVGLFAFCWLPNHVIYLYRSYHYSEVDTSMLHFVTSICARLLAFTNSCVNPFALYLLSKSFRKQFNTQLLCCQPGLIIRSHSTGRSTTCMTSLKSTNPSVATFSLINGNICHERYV

[28] = target: Beta-1 adrenergic receptor (Homo sapiens) (UniProt P08588); test: Agonist activity at ADRB1 receptor (unknown origin); assay type: functional; summary of the method: as §4
Beta-1 adrenergic receptor (Homo sapiens), sequence (P08588 whole entry, looked up): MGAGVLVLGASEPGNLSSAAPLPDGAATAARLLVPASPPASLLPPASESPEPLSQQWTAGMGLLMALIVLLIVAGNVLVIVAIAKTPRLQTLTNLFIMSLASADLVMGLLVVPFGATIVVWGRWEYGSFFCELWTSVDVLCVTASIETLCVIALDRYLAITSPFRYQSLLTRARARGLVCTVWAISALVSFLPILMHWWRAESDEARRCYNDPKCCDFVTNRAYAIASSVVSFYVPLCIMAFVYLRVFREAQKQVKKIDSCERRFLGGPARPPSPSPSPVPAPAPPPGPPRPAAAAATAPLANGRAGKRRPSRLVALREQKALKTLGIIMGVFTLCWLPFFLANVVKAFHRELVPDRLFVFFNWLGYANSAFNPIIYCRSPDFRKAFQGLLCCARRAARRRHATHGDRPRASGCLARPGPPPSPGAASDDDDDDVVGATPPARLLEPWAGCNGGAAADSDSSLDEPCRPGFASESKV

[29] = target: Type-1 angiotensin II receptor (Homo sapiens) (UniProt P30556); test: Agonist activity at AGTR1 receptor (unknown origin); assay type: functional; summary of the method: as §4
Type-1 angiotensin II receptor (Homo sapiens), sequence (P30556 whole entry): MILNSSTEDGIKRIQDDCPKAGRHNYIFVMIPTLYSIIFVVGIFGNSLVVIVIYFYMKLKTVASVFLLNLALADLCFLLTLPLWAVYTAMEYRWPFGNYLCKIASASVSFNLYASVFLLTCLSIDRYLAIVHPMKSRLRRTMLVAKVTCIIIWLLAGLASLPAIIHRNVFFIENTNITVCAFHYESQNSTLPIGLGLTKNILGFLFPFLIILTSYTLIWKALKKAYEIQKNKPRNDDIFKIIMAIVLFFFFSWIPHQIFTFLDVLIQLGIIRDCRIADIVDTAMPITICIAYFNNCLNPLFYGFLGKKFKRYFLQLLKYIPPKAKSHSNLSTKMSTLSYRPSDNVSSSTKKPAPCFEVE

[30] = target: Melanin-concentrating hormone receptor 2 (Homo sapiens) (UniProt Q969V1); test: Agonist activity at MCHR2 receptor (unknown orgini); assay type: functional; summary of the method: as §4
[31] = target: Alpha-1D adrenergic receptor (Homo sapiens) (UniProt P25100); test: Agonist activity at ADRA1D receptor (unknown origin); assay type: functional; summary of the method: as §4
Alpha-1D adrenergic receptor (Homo sapiens), sequence (P25100 whole entry): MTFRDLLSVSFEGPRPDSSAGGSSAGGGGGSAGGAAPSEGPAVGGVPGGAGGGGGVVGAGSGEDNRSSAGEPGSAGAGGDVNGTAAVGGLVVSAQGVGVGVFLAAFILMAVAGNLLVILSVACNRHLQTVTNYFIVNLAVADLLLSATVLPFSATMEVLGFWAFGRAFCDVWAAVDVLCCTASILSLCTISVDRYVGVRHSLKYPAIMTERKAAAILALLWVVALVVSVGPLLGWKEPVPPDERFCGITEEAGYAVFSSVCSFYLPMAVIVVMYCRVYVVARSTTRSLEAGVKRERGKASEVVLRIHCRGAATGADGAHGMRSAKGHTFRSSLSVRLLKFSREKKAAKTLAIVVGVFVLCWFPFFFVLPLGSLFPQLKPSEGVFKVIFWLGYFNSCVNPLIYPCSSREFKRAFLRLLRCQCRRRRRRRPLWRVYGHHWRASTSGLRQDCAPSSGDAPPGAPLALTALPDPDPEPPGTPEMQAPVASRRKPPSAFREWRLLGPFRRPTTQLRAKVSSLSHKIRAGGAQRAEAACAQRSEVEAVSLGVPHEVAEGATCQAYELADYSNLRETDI

CN1CC[C@]23c4c5ccc(O)c4O[C@H]2[C@@H](O)C=C[C@H]3[C@H]1C5 [MORPHINE]
Activity [1]: Active | EC50 ([2]; read-out: EC50): 7 µM | EC50 ([3]; read-out: EC50): 6.4 µM | EC50 ([3]; read-out: pEC50 (converted)): 6.17 µM | Activity [4]: inactive | Activity [5]: inactive | Activity [6]: inactive | Activity [7]: Active | Activity [8]: Active

CN1CC[C@@]23CCCC[C@@H]2[C@@H]1Cc1ccc(O)cc13 [DEXTRORPHAN]
EC50 ([2]; read-out: EC50): 6 µM | EC50 ([2]; read-out: pEC50 (converted)): 3.89 µM | Activity [9]: inactive | EC50 ([3]; read-out: EC50): 4.3 µM | EC50 ([3]; read-out: pEC50 (converted)): 4.17 µM | Activity [10]: Active | Activity [4]: inactive | Activity [8]: Active

CN(C)[C@@H]1CCN(c2cc(-c3ccccc3)nc3ccnn23)C1 [(R)-ZINC-3573]
EC50 ([2]; read-out: EC50): 1 µM | EC50 ([3]; read-out: EC50): 0.74 µM | Activity [11]: inactive | Activity [12]: inactive | Activity [13]: inactive | Activity [14]: inactive | Activity [15]: inactive | Activity [16]: inactive | Activity [17]: inactive | Activity [18]: inactive | Activity [19]: inactive | Activity [7]: Active | Activity [20]: inactive | Activity [21]: inactive | Activity [22]: inactive | Activity [23]: inactive | Activity [24]: inactive | Activity [25]: inactive | Activity [26]: inactive | Activity [27]: inactive | Activity [28]: inactive | Activity [29]: inactive | Activity [30]: inactive | Activity [31]: inactive

COC1=CC2CN(C)CCC2C=C1 (configuration not stated)
EC50 ([2]; read-out: pEC50 (converted)): 1.62 µM
